In data set [1] the target is T1, Peroxisome proliferator-activated receptor gamma (Homo sapiens, UniProt P37231).
T1 sequence (P37231 whole entry): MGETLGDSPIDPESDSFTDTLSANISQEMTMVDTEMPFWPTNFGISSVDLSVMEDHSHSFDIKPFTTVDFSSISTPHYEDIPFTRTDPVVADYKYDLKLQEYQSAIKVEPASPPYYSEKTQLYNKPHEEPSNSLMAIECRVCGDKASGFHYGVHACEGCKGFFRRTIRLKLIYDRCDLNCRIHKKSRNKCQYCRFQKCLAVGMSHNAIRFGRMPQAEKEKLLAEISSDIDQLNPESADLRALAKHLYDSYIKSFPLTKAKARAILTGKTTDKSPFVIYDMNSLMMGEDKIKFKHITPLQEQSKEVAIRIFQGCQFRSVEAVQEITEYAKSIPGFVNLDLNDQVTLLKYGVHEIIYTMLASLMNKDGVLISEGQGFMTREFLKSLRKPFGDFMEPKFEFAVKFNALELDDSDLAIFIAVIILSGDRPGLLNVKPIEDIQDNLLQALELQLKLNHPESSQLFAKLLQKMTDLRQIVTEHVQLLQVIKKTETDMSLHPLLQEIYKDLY
Briefly: Partial agonist activity at recombinant N-terminal GFP-fused PPARgamma LBD (unknown origin) assessed as increase in biotinylated-CBP peptide recruitment measured after 2 hrs by HTRF assay. A digest of the protocol:
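Cell-free HTRF assay of CBP coactivator recruitment to recombinant PPARγ protein.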

Data set [2] concerns the target Liver X receptor (Homo sapiens) (UniProt Q13133+P55055). Briefly: Agonist activity at LXR (unknown origin) at 10 uM. The class given is protein assay.
The nature of data set [3]: Partial agonist activity at recombinant PPARgamma LBD/N-terminal GFP-fused RXRalpha mutant LBD (unknown origin) assessed as increase in biotinylated-SRC1 peptide recruitment measured after 2 hrs by HTRF assay. Further details: species or system Homo sapiens. A digest of the protocol:
(§1)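 Cell-free HTRF assay of coactivator peptide recruitment (CBP or SRC-1) to the recombinant PPARγ:RXRα heterodimer.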

Data set [4] concerns the target T2, Peroxisome proliferator-activated receptor delta (Homo sapiens, UniProt Q03181).
T2 sequence (Q03181 whole entry): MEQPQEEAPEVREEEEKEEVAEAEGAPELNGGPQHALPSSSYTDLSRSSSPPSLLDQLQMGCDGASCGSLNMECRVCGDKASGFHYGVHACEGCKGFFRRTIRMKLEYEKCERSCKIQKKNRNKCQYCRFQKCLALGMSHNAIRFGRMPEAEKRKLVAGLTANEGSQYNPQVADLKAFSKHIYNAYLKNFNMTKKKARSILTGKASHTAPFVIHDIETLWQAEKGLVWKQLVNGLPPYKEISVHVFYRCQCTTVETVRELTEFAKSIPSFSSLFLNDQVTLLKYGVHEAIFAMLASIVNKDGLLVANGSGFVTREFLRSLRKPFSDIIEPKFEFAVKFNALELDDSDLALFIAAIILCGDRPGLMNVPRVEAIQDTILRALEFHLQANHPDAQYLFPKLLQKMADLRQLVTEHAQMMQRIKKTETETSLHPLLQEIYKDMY
Briefly: Partial agonist activity at Gal4-fused PPARdelta LBD (unknown origin) expressed in HEK293T cells after 14 to 16 hrs by dual-Glo luciferase assay. It counts as cell-based. Put shortly:
(§2)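 Gal4 hybrid reporter assay in transiently transfected HEK293T cells. Constructs fuse the yeast Gal4 DNA-binding domain to the human receptor LBD. Firefly luciferase is the reporter. Constitutive renilla luciferase monitors transfection efficiency and toxicity. EC50 and maximal relative activation are reported as mean±S.E.M., n≥3.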

Data set [5] has as its target T1, Peroxisome proliferator-activated receptor gamma. Briefly: Partial agonist activity at Gal4-fused PPARgamma LBD (unknown origin) expressed in HEK293T cells after 14 to 16 hrs by dual-Glo luciferase assay. It counts as cell-based. A digest of the protocol:
as §2

Data set [6] can be described thus: Partial agonist activity at recombinant PPARgamma LBD/N-terminal GFP-fused RXRalpha mutant LBD (unknown origin) assessed as increase in biotinylated-CBP peptide recruitment measured after 2 hrs by HTRF assay. Also on record: species or system Homo sapiens. A digest of the protocol:
as §1
(In general: In TR-FRET formats the signal depends on donor and acceptor labels being close together.)

The target of data set [7] is T1, Peroxisome proliferator-activated receptor gamma. Briefly: Selective modulation of PPARgamma in human HepG2 cells assessed as induction of ANGPTL4 mRNA expression at 1 uM measured after 12 hrs by qPCR analysis. The class given is cell-based. To be noted: hepg2, 12 h. Put shortly:
(§3)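 HepG2 cells were incubated with test compound at 1 µM. mRNA of the PPARγ target genes adiponectin and ANGPTL4 was quantified. Mean±S.E.M., n≥3.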

Data set [8] can be described thus: Stability in Sprague-Dawley rat liver microsomes assessed as parent compound remaining at 10 uM after 60 mins by HPLC analysis. The class given is ADME, Microsome. The note with it: read-out: Stability. Put shortly: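 Incubation with rat liver microsomes, measuring compound remaining after 60 minutes.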
(Liver microsomes are a subcellular fraction often used to study metabolism.)

Data set [9] addresses T3, Peroxisome proliferator-activated receptor gamma (Homo sapiens) (UniProt P37231).
T3 sequence (whole entry): T1 sequence (P37231 whole entry)
Briefly: Partial agonist activity at Gal4-fused PPARgamma LBD (unknown origin) expressed in HEK293T cells after 14 to 16 hrs by dual-Glo luciferase assay relative to pioglitazone. The class given is cell-based. A digest of the protocol: as §2

Data set [10] concerns the target T3, Peroxisome proliferator-activated receptor gamma (Homo sapiens). Briefly: Selective modulation of PPARgamma in human HepG2 cells assessed as induction of adiponectin mRNA expression at 1 uM measured after 12 hrs by qPCR analysis. It counts as cell-based. Put shortly: as §3
On the technique in general: Quantitative PCR measures a nucleic acid by following its amplification.

The target in data set [11] is T4, Bile acid receptor (Homo sapiens) (UniProt Q96RI1).
T4 sequence (whole entry): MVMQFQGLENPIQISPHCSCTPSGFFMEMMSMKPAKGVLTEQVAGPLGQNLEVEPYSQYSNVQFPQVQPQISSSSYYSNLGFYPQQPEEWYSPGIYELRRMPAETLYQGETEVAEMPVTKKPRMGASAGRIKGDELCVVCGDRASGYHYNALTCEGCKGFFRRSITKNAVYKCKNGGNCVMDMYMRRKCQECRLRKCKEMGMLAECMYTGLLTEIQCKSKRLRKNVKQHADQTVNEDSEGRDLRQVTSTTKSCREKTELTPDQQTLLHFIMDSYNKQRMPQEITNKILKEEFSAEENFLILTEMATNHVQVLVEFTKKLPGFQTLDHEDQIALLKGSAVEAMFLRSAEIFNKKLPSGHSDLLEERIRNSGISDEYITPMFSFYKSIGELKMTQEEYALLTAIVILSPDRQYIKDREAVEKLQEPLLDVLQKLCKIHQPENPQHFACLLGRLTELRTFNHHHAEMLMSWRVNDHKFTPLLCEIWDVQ
Put plainly: Agonist activity at FXR (unknown origin) at 10 uM.

The target of data set [12] is Retinoid X receptor (Homo sapiens) (UniProt P28702+P48443+P19793). Briefly: Agonist activity at RXR (unknown origin) at 10 uM. It counts as protein assay.

Molecules are shown by their SMILES. pEC50: −log10 of the molar value. Activity calls are given as the source filed them. The calls are words filed in the database; no cut-off is given here.

Retinoid X receptor (Homo sapiens), sequence (P19793 whole entry, looked up): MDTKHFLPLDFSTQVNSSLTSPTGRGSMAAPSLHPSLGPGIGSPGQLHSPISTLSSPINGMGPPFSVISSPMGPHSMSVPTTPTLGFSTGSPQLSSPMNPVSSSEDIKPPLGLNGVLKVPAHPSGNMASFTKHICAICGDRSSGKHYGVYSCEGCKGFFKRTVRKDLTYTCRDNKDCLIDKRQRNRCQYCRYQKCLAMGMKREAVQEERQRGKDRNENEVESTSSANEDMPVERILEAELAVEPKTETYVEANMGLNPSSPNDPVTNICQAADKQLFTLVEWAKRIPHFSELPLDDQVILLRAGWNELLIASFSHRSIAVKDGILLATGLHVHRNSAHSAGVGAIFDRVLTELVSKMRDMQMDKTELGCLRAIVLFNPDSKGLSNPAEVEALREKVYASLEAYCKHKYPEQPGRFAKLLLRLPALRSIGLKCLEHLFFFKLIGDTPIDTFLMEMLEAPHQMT
Retinoid X receptor (Homo sapiens), sequence (P28702 whole entry, looked up): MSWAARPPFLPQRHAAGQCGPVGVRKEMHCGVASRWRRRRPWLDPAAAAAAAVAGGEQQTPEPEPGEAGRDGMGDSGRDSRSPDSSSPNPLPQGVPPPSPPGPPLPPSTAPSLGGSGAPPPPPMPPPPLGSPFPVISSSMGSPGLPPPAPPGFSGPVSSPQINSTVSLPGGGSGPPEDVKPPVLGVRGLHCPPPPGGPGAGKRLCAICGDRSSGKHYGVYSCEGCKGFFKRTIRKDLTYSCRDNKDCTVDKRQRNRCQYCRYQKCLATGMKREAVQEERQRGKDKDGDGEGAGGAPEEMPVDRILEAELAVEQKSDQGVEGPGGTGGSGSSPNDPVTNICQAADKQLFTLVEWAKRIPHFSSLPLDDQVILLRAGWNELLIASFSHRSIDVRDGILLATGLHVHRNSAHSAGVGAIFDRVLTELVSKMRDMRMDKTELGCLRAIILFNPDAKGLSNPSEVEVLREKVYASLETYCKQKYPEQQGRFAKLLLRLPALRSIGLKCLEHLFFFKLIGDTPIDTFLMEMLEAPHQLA
Retinoid X receptor (Homo sapiens), sequence (P48443 whole entry, looked up): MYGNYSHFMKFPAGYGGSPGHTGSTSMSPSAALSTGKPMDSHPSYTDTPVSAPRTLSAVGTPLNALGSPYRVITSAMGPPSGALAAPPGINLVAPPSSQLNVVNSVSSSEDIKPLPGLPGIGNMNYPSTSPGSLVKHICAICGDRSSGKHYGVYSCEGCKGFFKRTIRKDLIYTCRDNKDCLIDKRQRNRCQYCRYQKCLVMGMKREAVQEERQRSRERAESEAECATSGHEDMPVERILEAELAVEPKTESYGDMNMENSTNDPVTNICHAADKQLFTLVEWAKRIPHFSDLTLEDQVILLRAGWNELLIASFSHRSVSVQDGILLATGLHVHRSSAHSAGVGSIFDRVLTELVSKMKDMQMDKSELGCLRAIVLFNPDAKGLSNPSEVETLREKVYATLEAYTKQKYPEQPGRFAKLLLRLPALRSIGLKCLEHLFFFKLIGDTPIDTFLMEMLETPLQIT

As a reminder, the pEC50 is the EC50 on a negative log10 scale, so that one unit is a factor of ten. Consider `CCCCCCC(Sc1nc2ccc(NS(=O)(=O)c3ccc(Cl)cc3Cl)cc2s1)C(=O)O` (configuration not stated), for which the pEC50 in data set [1] is 6.71; in data set [3], 6.05; in data set [4], 6.40; in [5], 8.66; in [6] it was 6.36. In addition, the result in [2], in [11] and in data set [12] was inactive. Further, the Activity result in [7] was “Not Active”. In addition, in data set [8], the remaining at 1 h, 10 µM amounted to 80%. For the same compound, the max activation in data set [9] worked out at 67%. For the same compound, in data set [10], the result was Active.

The values are drawn from ChEMBL document CHEMBL4354876, “A Selective Modulator of Peroxisome Proliferator-Activated Receptor γ with an Unprecedented Binding Mode” (J Med Chem, 2020).
